For 37 compounds, Kd, Activity and Ratio results are on record in ChEMBL document CHEMBL4017489, “Design, Synthesis, and Evaluation of New Selective NM23-H2 Binders as c-MYC Transcription Inhibitors via Disruption of the NM23-H2/G-Quadruplex Interaction” (J Med Chem, 2017).

The structures appear in SMILES notation. Active and inactive are the calls of the source. The rule behind the calls is not given here.

In test [1] the target is T1, Nucleoside diphosphate kinase B (Homo sapiens, UniProt P22392). As to the kind of experiment: Binding affinity to N-terminal NT-647-NHS labeled NM23-H2 (unknown origin) after 30 mins by MST analysis. The method in brief:
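NM23-H2 N-terminally labeled with RED-NHS dye (20 μM protein, 30 min dark, RT), free dye removed; 200 nM labeled protein with compound from 500 μM, 16 twofold steps, 30 min RT in 50 mM Tris-HCl pH 7.4, 150 mM NaCl, 10 mM MgCl2, 0.05% Tween-20; KD at half-plateau.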

Test [2] is described as follows: Binding affinity to biotin-labeled 18-mer duplex DNA hairpin (unknown origin) at 40 uM after 30 mins by SPR analysis. Background: Surface plasmon resonance follows binding to a sensor surface in real time, without labels.
Test [3] in a line: Binding affinity to Htg21 telomeric G-quadruplex DNA (unknown origin) at 40 uM after 30 mins by SPR analysis.
The target of test [4] is T1, Nucleoside diphosphate kinase B. As to the kind of experiment: Binding affinity to NM23-H2 (unknown origin) by SPR analysis.
Test [5] shares this target. As to the kind of experiment: Binding affinity to NM23-H2 (unknown origin) assessed as ratio of Kd for protein interaction with biotin-labeled Pu22 c-myc G-quadruplex DNA in presence and absence of compound after 1 hr by ELISA. Background: ELISA stands for enzyme-linked immunosorbent assay.
The target is the same in test [6]. As to the kind of experiment: Binding affinity to NM23-H2 (unknown origin) up to 40 uM by SPR analysis.

T1 sequence (P22392 whole entry): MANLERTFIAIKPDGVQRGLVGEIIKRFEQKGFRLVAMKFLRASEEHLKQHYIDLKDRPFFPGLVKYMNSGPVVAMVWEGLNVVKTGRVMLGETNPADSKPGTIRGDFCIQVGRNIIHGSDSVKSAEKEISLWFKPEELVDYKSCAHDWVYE

What is called Kd is the concentration at which binding is half-saturated. Higher therefore signals weaker binding. On to `CCN(CC)CCCNc1cc2nc3n(c(=O)c2cc1F)CC/C3=C\c1ccc(OC)c(OC)c1`, for which the Kd in test [1] came to 25.1 µM; in test [4] it was 17.1 µM. The result in test [2] and in test [3] was inactive.

For the compound `CN(C)CCCNc1cc2nc3n(c(=O)c2cc1F)CC/C3=C\c1ccc(Oc2ccccc2)cc1`, the Kd was found to be 16.3 µM in test [1] and 12.4 µM in test [4]. Further, the outcome in test [2] and in test [3] was inactive.

In the case of `O=c1c2cc(F)c(NCCCN3CCCC3)cc2nc2n1CC/C2=C\c1ccc(OCc2ccccc2)cc1O`, the results for the Kd in test [1] and in test [4] were 10.8 µM and 11.5 µM, respectively. The result in test [2] and in test [3] was inactive. For the same compound, the Ratio in test [5] was greater than 3.

`CCN(CC)CCCNc1cc2nc3n(c(=O)c2cc1F)CC/C3=C\c1ccc(OCc2ccccc2)cc1O`: the figures for the Kd in test [1] and in test [4] were 3.4 µM and 4.6 µM, respectively. Besides, the outcome in test [2] and in test [3] was inactive. Besides, the Ratio in test [5] was greater than 3.

`COc1ccc(/C=C2\CCn3c2nc2cc(NCCCN(C)C)c(F)cc2c3=O)cc1OC`: the Kd in test [1] was determined as 19.2 µM; in test [4] it was 15.8 µM. For the same compound, the outcome in test [2] and in test [3] was inactive.

As to `COc1cc(/C=C2\CCn3c2nc2cc(NCCCN(C)C)c(F)cc2c3=O)cc(OC)c1OC`, the Kd in test [1] was determined as 18.4 µM; in test [4], 16.8 µM. In addition, the outcome in test [2] and in test [3] was inactive. Also, the Ratio in test [5] is 2.1 to 2.6.

As for `CCN(CC)CCCNc1cc2nc3n(c(=O)c2cc1F)CC/C3=C\c1ccc(N2CCCCC2)cc1`, the outcome in test [2], in test [6] and in test [3] was inactive.

For `CCN(CC)CCCNc1cc2nc3n(c(=O)c2cc1F)CC/C3=C\c1ccccc1OC`, binding in test [1] was put at a Kd of 72.8 µM. Further, the outcome in test [2], in test [6] and in test [3] was inactive.

Take `CN(C)CCCNc1cc2nc3n(c(=O)c2cc1F)CC/C3=C\c1ccc(/C=C/c2ccccn2)cc1`: the Kd came out at 10.8 µM in test [1] and 8.5 µM in test [4]. Besides, the result in test [2] and in test [3] was inactive. Also, the Ratio in test [5] is greater than 3.

As for `O=c1c2cc(F)c(NCCCN3CCOCC3)cc2nc2n1CC/C2=C\c1ccc(OCc2ccccc2)cc1O`, the Kd in test [1] turned out to be 16.9 µM; in test [4], 14.3 µM. Also, the outcome in test [2] and in test [3] was inactive.

Turning to `CN(C)CCCNc1cc2nc3n(c(=O)c2cc1F)CC/C3=C\c1ccc(OCc2ccccc2)c(O)c1`, the figures for the Kd in test [1] and in test [4] were 16.1 µM and 13.2 µM, respectively. For the same compound, the outcome in test [2] and in test [3] was inactive. The Ratio in test [5] is greater than 3.

As to `COc1ccc(/C=C2\CCn3c2nc2cc(NCCCN4CCOCC4)c(F)cc2c3=O)cc1`, the Kd in test [1] worked out at 25.6 µM; in test [4] it was 28.4 µM. Further, the outcome in test [2] and in test [3] was inactive.

Regarding `O=c1c2cc(F)c(NCCN3CCCCC3)cc2nc2n1CC/C2=C\c1ccc(OCc2ccccc2)cc1O`, the Kd in test [1] is 7.6 µM; in test [4] it was 12.2 µM. Also, the result in test [2] and in test [3] was inactive. Further, the Ratio in test [5] is greater than 3.

In test [1], `C#CCOc1ccc(/C=C2\CCn3c2nc2cc(NCCN(C)C)c(F)cc2c3=O)cc1` returned a Kd of 27.5 µM. Moreover, the outcome in test [2], in test [6] and in test [3] was inactive.

`CC(C)Oc1ccc(/C=C2\CCn3c2nc2cc(NCCCN(C)C)c(F)cc2c3=O)cc1`: the Kd is 15.4 µM in test [1] and 9.6 µM in test [4]. The result in test [2] and in test [3] was inactive. Moreover, the Ratio in test [5] is greater than 3.

`CCCOc1ccc(/C=C2\CCn3c2nc2cc(NCCCN(C)C)c(F)cc2c3=O)cc1`: the figures for the Kd in test [1] and in test [4] were 21 µM and 20.6 µM, respectively. Moreover, the result in test [2] and in test [3] was inactive.

In test [1], `CCN(CC)CCCNc1cc2nc3n(c(=O)c2cc1F)CC/C3=C\c1ccc(C(F)(F)F)cc1` returned a Kd of 59.4 µM. For the same compound, the result in test [2], in test [6] and in test [3] was inactive.

In the case of `CCN(CC)CCCNc1cc2nc3n(c(=O)c2cc1F)CC/C3=C\c1ccc(OCc2ccccc2)cc1`, the dissociation constant (Kd) in test [1] came out at 20.6 µM; in test [4], 14.6 µM. For the same compound, the outcome in test [2] and in test [3] was inactive. In test [5], the Ratio was greater than 3.

Take `CCN(CC)CCCNc1cc2nc3n(c(=O)c2cc1F)CC/C3=C\c1ccc(F)cc1`: the Kd in test [1] came out at 61.6 µM. For the same compound, the outcome in test [2], in test [6] and in test [3] was inactive.

With `COc1cc(/C=C2\CCn3c2nc2cc(NCCCN(C)C)c(F)cc2c3=O)cc(OC)c1O`, the Kd in test [1] came to 16.5 µM; in test [4], 13.3 µM. For the same compound, the result in test [2] and in test [3] was inactive.

For the compound `C#CCOc1ccc(/C=C2\CCn3c2nc2cc(NCCCN(C)C)c(F)cc2c3=O)cc1`, the Kd was 8.9 µM in test [1] and 25.6 µM in test [4]. Besides, the outcome in test [2] and in test [3] was inactive.

On to `CN(C)CCCNc1cc2nc3n(c(=O)c2cc1F)CC/C3=C\c1ccc(O)c(O)c1`, for which the Kd in test [1] worked out at 10.7 µM; in test [4], 9.2 µM. For the same compound, the outcome in test [2] and in test [3] was inactive.

For `O=c1c2cc(F)c(NCCCN3CCOCC3)cc2nc2n1CC/C2=C\c1ccc(N2CCCCC2)cc1`, the outcome in test [2], in test [6] and in test [3] was inactive.

In the case of `O=c1c2cc(F)c(NCCCN3CCOCC3)cc2nc2n1CC/C2=C\c1ccc(N2CCOCC2)cc1`, the outcome in test [2], in test [6] and in test [3] was inactive.

In the case of `O=c1c2cc(F)c(NCCCN3CCOCC3)cc2nc2n1CC/C2=C\c1ccc(C(F)(F)F)cc1`, the outcome in test [2], in test [6] and in test [3] was inactive.

`CN(C)CCNc1cc2nc3n(c(=O)c2cc1F)CC/C3=C\c1ccc(C=O)cc1` yielded a Kd in test [1] of 68 µM. The result in test [2], in test [6] and in test [3] was inactive.

The compound `CCN(CC)CCCNc1cc2nc3n(c(=O)c2cc1F)CC/C3=C\c1ccc(N2CCOCC2)cc1` showed a Kd in test [1] of 55.3 µM. Further, the outcome in test [2], in test [6] and in test [3] was inactive.

`CCN(CC)c1ccc(/C=C2\CCn3c2nc2cc(NCCN(C)C)c(F)cc2c3=O)cc1`: the Kd in test [1] amounted to 45.7 µM. Besides, the outcome in test [2], in test [6] and in test [3] was inactive.

For the compound `COc1cc(/C=C2\CCn3c2nc2cc(NCCCN4CCOCC4)c(F)cc2c3=O)cc(OC)c1OC`, the results for the Kd in test [1] and in test [4] were 23.6 µM and 18.5 µM, respectively. In addition, the outcome in test [2] and in test [3] was inactive.

Take `CC(C)c1ccc(/C=C2\CCn3c2nc2cc(NCCCN4CCOCC4)c(F)cc2c3=O)cc1`: the result in test [2], in test [6] and in test [3] was inactive.

For `CCN(CC)CCCNc1cc2nc3n(c(=O)c2cc1F)CC/C3=C\c1ccc(OC)cc1`, the results for the Kd in test [1] and in test [4] were 23.5 µM and 15.4 µM, respectively. For the same compound, the result in test [2] and in test [3] was inactive.

As to `CCN(CC)CCCNc1cc2nc3n(c(=O)c2cc1F)CC/C3=C\c1ccc(C(C)C)cc1`, the result in test [2], in test [6] and in test [3] was inactive.

As for `CCN(CC)c1ccc(/C=C2\CCn3c2nc2cc(NCCCN4CCOCC4)c(F)cc2c3=O)cc1`, the result in test [2], in test [6] and in test [3] was inactive.

In the case of `O=c1c2cc(F)c(NCCCN3CCOCC3)cc2nc2n1CC/C2=C\c1ccc(F)cc1`, the affinity in test [1], expressed as Kd, was 44.2 µM. Further, the result in test [2], in test [6] and in test [3] was inactive.

Consider `O=Cc1ccc(/C=C2\CCn3c2nc2cc(NCCCN4CCOCC4)c(F)cc2c3=O)cc1`, for which the result in test [2] and in test [3] was inactive. The Kd in test [4] was 38 µM.

Consider `CCN(CC)CCCNc1cc2nc3n(c(=O)c2cc1F)CC/C3=C\c1cc(OC)c(OC)c(OC)c1`, for which the Kd in test [1] was determined as 28.2 µM; in test [4], 16.3 µM. Besides, the result in test [2] and in test [3] was inactive.

In test [1], `O=c1c2cc(F)c(N3CCOCC3)cc2nc2n1CC/C2=C\c1ccc(OCc2ccccc2)cc1O` showed a dissociation constant (Kd) of 56 µM. Also, the result in test [2], in test [6] and in test [3] was inactive.
